Bioassay records deposited in PubChem by several laboratories.
The list is not random: actives were taken first. Their share in the collection is about 2.2%.
miR-122 sensor – inhibitors of miR-122 in Huh7 cells; 340,000 compounds, 0.3% hits; Huh7 miR-122 Renilla luciferase sensor, 48 h; neutral wells = 0, positive control = 100; activation (reporter increase), % at 12.5 µM;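 active means mean replicate activation score at least 90 and every replicate individually at or above 90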;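 further: higher luciferase means less miR-122 activity so hits act as miR-122 inhibitors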
NR2E3 ag-1 – NR2E3 (human) agonism. GST-NR2E3/biotin-RetCOR TR-FRET, 1536-well. 320,000 compounds, 0.12% hits. AID 2300. inhibition of corepressor binding, % at 4.78 µM;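 active means percent inhibition above the cutoff of mean plus 3 SD of all tested compounds, set per screening campaign, cut at about 20% in these data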;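 further: 0% = DMSO wells and 100% = biotin wells as full block of FRET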
Target sequence (Q9Y5X4 whole entry, looked up): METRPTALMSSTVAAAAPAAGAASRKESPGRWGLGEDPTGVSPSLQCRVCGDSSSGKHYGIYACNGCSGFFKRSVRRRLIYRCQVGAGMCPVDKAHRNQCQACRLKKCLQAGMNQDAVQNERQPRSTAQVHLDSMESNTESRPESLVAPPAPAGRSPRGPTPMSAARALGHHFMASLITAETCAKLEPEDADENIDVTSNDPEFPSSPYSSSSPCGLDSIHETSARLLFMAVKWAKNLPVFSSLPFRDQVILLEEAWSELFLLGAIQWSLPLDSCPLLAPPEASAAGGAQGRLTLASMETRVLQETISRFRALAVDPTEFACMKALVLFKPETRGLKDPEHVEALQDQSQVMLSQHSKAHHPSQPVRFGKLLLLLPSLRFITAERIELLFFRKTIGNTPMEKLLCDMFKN
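Assay system: NR2E3–RetCOR corepressor complex. Quantity: 1.35 nM GST-NR2E3. Buffer or medium: pH 7.5 Tris-based buffer. Reagent: biotinylated RetCOR corepressor at 7 nM final. Schedule: 5 h at 4 °C. Detection: TR-FRET, emission read at 617 and 671 nm. Replicates: one well per compound, singlicate testing.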
FGF22 binding – shifts melting point of recombinant human FGF22 | Q9HCT0 | recombinant FGF22 thermal shift, SYPRO orange fluorescence; percent of sucrose octasulfate shift, DMSO zero | activity (Tm shift, normalised), % at 9.99 µM | 340,000 compounds, 1.5% hits | AID 651658;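 active means mean Tm shift, scaled 0 neutral to 100 positive control, at about 1.3% or above, every replicate too, limit read from the data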
Target sequence (Q9HCT0 whole entry, looked up): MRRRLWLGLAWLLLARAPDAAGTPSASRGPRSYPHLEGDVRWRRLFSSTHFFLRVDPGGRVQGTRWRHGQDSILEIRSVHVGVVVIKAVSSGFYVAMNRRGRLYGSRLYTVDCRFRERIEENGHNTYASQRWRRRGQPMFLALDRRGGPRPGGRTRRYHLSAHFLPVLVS
697 NFkB inh – lowers PMA/ionomycin-induced NF-kB signal in 697 B cells | 697 B-cell NF-kB luciferase reporter, 16 h | inhibition, % at 4 µM | 330,000 compounds, 0.33% hits | AID 435022; in the data active means inhibition above about 35%
Jurkat NFkB inh – inhibitors of the PMA/ionomycin-induced NF-kB reporter in Jurkat cells; PMA/ionomycin-induced NF-kB luciferase reporter, luminescence; inhibition, % at 4 µM; 330,000 compounds, 0.53% hits; AID 435003; in the data active means inhibition above about 50%
NR2E3 ag-2 – activates human NR2E3 receptor; Q9Y5X4; CHO-S Gal4-NCOR/VP16-NR2E3 two-hybrid, luciferase; inhibition of corepressor binding, % at 3.98 µM; 360,000 compounds, 0.35% hits; AID 602229;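 active means inhibition above the mean of all tested compounds plus 3 SD, cut at about 70% in these data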;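 further: 0% = DMSO with NR2E3 transfected cells and 100% = cells lacking NR2E3 construct; higher means lower luciferase signal from less NR2E3 corepressor binding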
Starred values were filed as active, the others as inactive; . = no result shown; [ ] = another dose, or the depositor's remark.

SMILES	miR-122 sensor	NR2E3 ag-1	FGF22 binding	697 NFkB inh	Jurkat NFkB inh	NR2E3 ag-2
Cc1[nH]c(=S)[nH]c(=O)c1Cc1c(O)ccc2ccccc12	134.3*	.	-0.1	.	.	-9.7
Cc1ccc(C(=O)OCC(=O)NCc2cccs2)s1	-8.9	.	-0.1	-9.3	4.0	-9.3
N/C(=N\OC(=O)COc1cc(Cl)c(Cl)cc1Cl)c1ccncc1	.	4.3	43.1*	-59.9	-59.0	.
O=C(NCC1CCCO1)C1CCCN1C(=O)NC1CCCCC1 (configuration not stated)	2.5	2.8	.	19.5	-1.8	-3.6
CCCCc1nc2sc3c(=O)n(N)cnc3c2c2c1CCC2	-3.2	2.5	43.2*	-1.3	-2.5	-26.1
C[C@@H]1CCCCO[C@H](CN(C)C(=O)Nc2ccc(C(F)(F)F)cc2)[C@@H](C)CN([C@H](C)CO)C(=O)c2cc(NC(=O)Nc3ccccc3)ccc2O1	1.7[16.7 µM]	.	-0.2	.	.	.
CN(C)C(/C=C/Nc1ccc(Br)cc1)=C(C#N)C#N	.	2.2	43.0*	-4.3	-13.4	-37.2
C[C@@H]1CN([C@@H](C)CO)S(=O)(=O)c2ccc(C#CCN(C)C)cc2O[C@H]1CN(C)Cc1ccc2c(c1)OCO2	-11.5[16.7 µM]	.	0.5	.	.	.
COc1ccc(Cc2noc(CN3CCN(Cc4cccc(Cl)c4)CC3)n2)cc1OC	-13.5	0.4	43.7*	0.0	26.3	-2.2
COC(=O)C1=C(C)NC2=C(C(=O)c3ccccc32)C1c1cccc(OC)c1 (configuration not stated)	-2.6	2.5	-0.2	16.9	4.3	-17.6
COC(=O)C[C@H]1CC[C@@H]2[C@@H](COc3ccc(NS(=O)(=O)c4cccc(F)c4)cc3C(=O)N2C)O1	1.6[16.7 µM]	.	0.0	.	.	.
CCN1/C(=C2\C(=O)N(C)C(=S)N2C)C=Cc2ccccc21	.	-2.7	43.1*	1.7	0.7	-0.5
COc1ccc(C(=O)/C=C/c2ccc(N(C)C)cc2)c(OC)c1	212.5*	0.4	0.1	-15.8	12.8	-20.6
CC(CC(=O)O)CC(=O)Nc1cccc([N+](=O)[O-])c1 (configuration not stated)	-9.1	0.2	43.1*	7.9	-2.5	-13.2
COc1ccc(CCCc2nnc(SCc3nc4ccccc4c(=O)[nH]3)n2C)cc1C	-5.9	3.3	42.9*	-5.6	-19.1	2.7
C/C(=N\S(=O)(=O)c1ccc(C)cc1)NC(=S)Nc1ccccc1	-6.6	-1.7	43.7*	6.9	0.6	-0.9
COc1cc([N+](=O)[O-])c(C)cc1NC(=O)c1ccc(OC)c(OC)c1	-2.2	.	43.2*	.	.	-47.4
O=S(=O)(Nc1cc(Sc2ncn[nH]2)c(O)c2ccccc12)c1ccccc1	-15.4	.	42.9*	-20.5	40.3	102.7*
CC(C)COC(=O)CNc1n[nH]c(=S)[nH]c1=O	1.1	1.1	0.2	-4.2	0.9	-5.0
CC(=O)c1ccc(NC(=S)NN2C(C)CCCC2C)cc1 (configuration not stated)	.	-1.9	43.3*	9.2	6.1	-0.4
COc1ccc(-n2nnnc2SCC(=O)N(C)C2CCS(=O)(=O)C2)cc1 (configuration not stated)	.	.	43.3*	-18.1	0.6	-7.2
C/C=C/c1ccc2c(c1)O[C@@H](CN(C)C(=O)Nc1ccc(C(F)(F)F)cc1)[C@@H](C)CN([C@@H](C)CO)S2(=O)=O	9.1[16.7 µM]	.	1.3*	.	.	.
CC1CCC(NC(=O)c2cccc(S(=O)(=O)N3CCOCC3)c2)CC1 (configuration not stated)	-9.4	.	43.0*	.	.	-33.0
C[C@H]1CN([C@@H](C)CO)S(=O)(=O)c2ccc(C#CC3CC3)cc2O[C@@H]1CN(C)C(=O)C1CCC1	4.4[16.7 µM]	.	-0.2	.	.	.
CCCn1c2c(c(=N)c3c1CCC3)CCC2	.	-2.2	0.3	3.3	36.3	-2.3
SMILES	miR-122 sensor	NR2E3 ag-1	FGF22 binding	697 NFkB inh	Jurkat NFkB inh	NR2E3 ag-2
COc1ccc(C(=O)O)cc1S(=O)(=O)Nc1cccc(C(F)(F)F)c1	-0.2	-3.3	.	18.2	10.5	8.7
Cc1ccc(/C=C/C(=O)O)cc1S(=O)(=O)NCCO	-2.7	-0.8	.	13.3	-3.0	-32.4
NC(=O)C1=CC2C3C=CC2(O)C(=O)OC3O1 (configuration not stated)	135.6*	.	0.0	.	.	42.4
C/C=C/c1cnc2c(c1)C(=O)N([C@@H](C)CO)C[C@@H](C)[C@@H](CN(C)C(=O)Nc1ccc(C(F)(F)F)cc1)O2	-2.0[16.7 µM]	.	-0.5	.	.	.
O=C(NNS(=O)(=O)c1ccc(Cl)cc1)c1cccc(S(=O)(=O)N2CCOCC2)c1	249.2*	-1.8	-0.1	16.1	-1.6	-7.8
COc1cc(/C=C/C(=O)OCC(=O)NC(=O)NC(C)(C)C)ccc1O	-2.8	-1.9	-0.1	-21.4	11.9	2.3
C[C@H](CO)N1C[C@H](C)[C@@H](CN(C)CC2CCCCC2)Oc2ccc(NC(=O)C3CCCCC3)cc2C1=O	-5.2[16.7 µM]	.	0.1	.	.	.
COc1ccc(S(=O)(=O)N(C)C[C@H]2Oc3ccc(NC(=O)Nc4ccc(C(F)(F)F)cc4)cc3C(=O)N([C@H](C)CO)C[C@H]2C)cc1	135.7*[16.7 µM]	.	-0.1	.	.	.
Cc1noc(C)c1NC(=O)N(C)C[C@@H]1Oc2ccc(NC(=O)Nc3ccccc3)cc2CC(=O)N([C@@H](C)CO)C[C@@H]1C	1.1[16.7 µM]	.	-0.1	.	.	.
CCCCC(=O)N1CCCC(c2nc(-c3cccc(OC)c3)no2)C1 (configuration not stated)	7.8	-0.6	43.3*	-34.3	-29.7	-81.6
O=C(NC[C@@H]1[C@@H](c2ccccc2)[C@@H](CO)N1C(=O)Cc1ccncc1)C1CCC1	25.0[16.7 µM]	.	0.0	.	.	.
COCC(=O)N1C[C@@H](C)[C@@H](OC)CN(C)C(=O)c2ccc(NC(=O)C3CCC3)cc2OC[C@@H]1C	-2.9[16.7 µM]	.	0.4	.	.	.
Cc1cccc(NC(=O)CNC(=O)COc2cc(F)ccc2[N+](=O)[O-])c1C	-0.9	6.5	43.1*	-2.3	19.9	-16.7
CCC(=O)Oc1ccc(C(=O)Nc2ccccc2C(=O)NCC(C)C)cc1	.	3.7	0.1	-4.9	-7.9	-14.1
CC1(C)CC(NC(=O)COc2ccccc2Cl)CC(C)(C)N1	-16.6	-0.7	43.6*	-40.0	-26.2	2.7
